In publication PMC8026699 (Cancer research, 2021):

Molecular target: T1, recombinant human ACSS3 (Homo sapiens, UniProt Q9H6R3)
T1 sequence (Q9H6R3 30-686): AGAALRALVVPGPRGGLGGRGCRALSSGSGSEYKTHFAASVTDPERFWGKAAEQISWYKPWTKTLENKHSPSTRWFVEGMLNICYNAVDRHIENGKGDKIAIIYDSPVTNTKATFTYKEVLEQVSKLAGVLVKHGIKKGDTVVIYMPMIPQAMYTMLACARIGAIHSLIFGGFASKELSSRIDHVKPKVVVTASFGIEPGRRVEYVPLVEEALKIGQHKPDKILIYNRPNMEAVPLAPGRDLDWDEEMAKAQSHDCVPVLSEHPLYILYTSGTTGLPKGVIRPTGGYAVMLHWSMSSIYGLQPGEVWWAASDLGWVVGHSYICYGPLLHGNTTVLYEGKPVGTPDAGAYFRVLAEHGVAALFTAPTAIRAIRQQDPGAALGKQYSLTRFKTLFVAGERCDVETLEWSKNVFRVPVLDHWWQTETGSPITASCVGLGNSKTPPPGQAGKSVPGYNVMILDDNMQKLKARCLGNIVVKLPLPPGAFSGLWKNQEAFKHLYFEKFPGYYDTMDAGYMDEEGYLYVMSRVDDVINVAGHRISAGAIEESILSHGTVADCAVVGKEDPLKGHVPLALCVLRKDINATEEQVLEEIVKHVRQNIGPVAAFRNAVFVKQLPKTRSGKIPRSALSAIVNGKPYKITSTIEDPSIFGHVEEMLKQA
Experiment: TranScreener AMP biochemical assay of ACSS3 activity
Conditions: regardless of the substrate (acetate or propionate)
Procedure, shortened: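 Test compound was serially diluted in DMSO and added to ACSS1 (2 nM) or ACSS3 (25 nM). Acetate reaction: HEPES pH 7.4 buffer with 140 mM NaCl; final 5 mM acetate, 50 μM ATP, 5 μM CoA. Propionate reaction: HEPES/KCl/CHAPS buffer; final 5 mM propionate, 10 μM ATP, 100 μM CoA. Incubation 120 min, then AMP detected by terbium-antibody/tracer TR-FRET after 30 min. Percent inhibition was set against no-enzyme and DMSO controls.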

Compound: CCn1c(C(O)(c2ccccc2)c2ccccc2)nc2ccc(C(=O)NC[C@@H](C)O)cc21 [VY-3-135, (R)-1-ethyl-2-(hydroxydiphenylmethyl)-N-(2-hydroxypropyl)-1H-benzo[d]imidazole-6-carboxamide]
- inhibitory activity towards ACSS3: neither VY-3-249 nor VY-3-135 displayed any inhibitory activity
